# pPAFAH inh = inhibitors of human plasma PAF acetylhydrolase (pPAFAH); recombinant pPAFAH, FP-rhodamine probe fluorescence polarization; inhibition, % at 3.39 µM; 330,000 compounds, 1.5% hits; AID 463082;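 active means inhibition above the mean inhibition across the screen plus 3 SD, cut at about 25% in these data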;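 further: inhibitors block binding of the rhodamine activity-based probe so polarization drops; 0% = enzyme with DMSO and 100% = wells lacking pPAFAH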
# ASAP1 inh = ASAP1 ArfGAP inhibition; Q9ULH1; ASAP1-stimulated ARF1 GTP hydrolysis, GDP FP detection; inhibition, % at 16.5 µM; 360,000 compounds, 0.19% hits; in the data active means inhibition above about 25%;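 further: 0% = vehicle with enzyme and substrate and 100% = no enzyme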
# Target sequence (Q9ULH1 325-724 limits assumed): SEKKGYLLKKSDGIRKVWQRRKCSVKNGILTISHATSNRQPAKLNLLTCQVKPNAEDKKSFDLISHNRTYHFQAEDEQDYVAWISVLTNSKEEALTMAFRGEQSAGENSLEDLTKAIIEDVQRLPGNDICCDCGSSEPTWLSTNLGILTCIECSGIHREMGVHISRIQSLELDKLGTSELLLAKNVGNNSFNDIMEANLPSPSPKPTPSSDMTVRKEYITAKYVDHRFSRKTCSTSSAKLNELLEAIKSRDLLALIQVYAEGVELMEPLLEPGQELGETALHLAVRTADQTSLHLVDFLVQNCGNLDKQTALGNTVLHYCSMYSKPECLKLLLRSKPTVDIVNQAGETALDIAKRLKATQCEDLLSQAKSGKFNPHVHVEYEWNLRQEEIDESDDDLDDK
# ARFGAP1 inhibitor = inhibitors of rat ARFGAP1 | inhibition, % at 16.5 µM | 360,000 compounds, 0.26% hits | Arfgap1-stimulated ARF1 GTP hydrolysis, GDP FP detection;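 active means inhibition above a per-plate limit, mean inhibition of low control wells plus 3 SD, cut at about 25% in these data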;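 further: 0% = DMSO wells with enzyme and 100% = wells lacking Arfgap1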
# Target sequence (Q62848 1-136 limits assumed): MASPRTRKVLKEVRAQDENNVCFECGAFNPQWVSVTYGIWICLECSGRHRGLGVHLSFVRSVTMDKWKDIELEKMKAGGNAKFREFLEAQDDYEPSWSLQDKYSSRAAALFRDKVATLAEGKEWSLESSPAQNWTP
#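 material = rat Arfgap1 catalytic domain, aa 1-136 | also added = human ARF1(Δ1-17)-GTP substrate | compound dosing = one concentration, 16.5 µM, DMSO 1.26% | times = GTP hydrolysis reaction 2 h at 25 °C | measured by = FP, GDP Alexa 633 tracer displaced from anti-GDP antibody, 620/688 nm | evaluation = percent inhibition of Arfgap1-stimulated GTP hydrolysis | replication = single well per compound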
# PAFAH1B3 FP inh = blocks human PAF acetylhydrolase 1B catalytic subunit 3 | Q15102 | recombinant PAFAH1B3, FP-rhodamine probe, fluorescence polarization | inhibition, % at 3.39 µM | 340,000 compounds, 0.28% hits;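 active means inhibition above the screen-wide average of all tested compounds plus 3 SD, cut at about 25% in these data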;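 further: 0% = enzyme with DMSO only and 100% = wells lacking PAFAH1B3 protein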
# PAFAH1B2 inh = blocks human PAF acetylhydrolase 1b catalytic subunit 2. recombinant PAFAH1B2, FP-rhodamine activity probe, fluorescence polarization. inhibition, % at 3.39 µM. 340,000 compounds, 1.2% hits;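 active means inhibition above the mean of all tested compounds plus 3 SD, cut at about 24% in these data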;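 further: 0% = enzyme with DMSO and 100% = wells lacking PAFAH1B2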
# PAFAH2 inh = inhibitors of human PAFAH2. 340,000 compounds, 0.99% hits. AID 492956. recombinant PAFAH2, FP-rhodamine activity probe, fluorescence polarization. inhibition, % at 3.39 µM;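 active means inhibition above the mean over all tested compounds plus 3 SD, cut at about 30% in these data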;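 further: inhibitors block probe labeling of enzyme so polarization drops; 0% = enzyme with DMSO and 100% = wells lacking PAFAH2 protein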
# pPAFAH FP conf = pPAFAH (human) inhibition, confirmed; recombinant pPAFAH, FP-Rh probe fluorescence polarization; shares compounds with pPAFAH inh; AID 463230; inhibition, % at 3.39 µM; 2,300 compounds, 72% hits;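 active means mean inhibition of the triplicate above the hit cutoff set for the earlier primary screen, cut at about 25% in these data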;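 further: 0% = enzyme with DMSO and 100% = wells lacking pPAFAH enzyme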
# PAFAH2 confirm = confirmation of human PAFAH2 inhibitors. shares compounds with PAFAH2 inh. recombinant PAFAH2, FP-rhodamine activity probe, fluorescence polarization. inhibition, % at 3.39 µM. 2,300 compounds, 65% hits. AID 493030;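 active means mean inhibition over three repeats above a set limit taken from the earlier primary screen, cut at about 30% in these data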;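 further: inhibitor blocks binding of rhodamine activity probe so polarization falls; 0% = enzyme with DMSO and 100% = wells lacking PAFAH2 protein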
# ASAP1 GAP conf = confirmation of human ASAP1 inhibitors | 620 compounds, 37% hits | shares compounds with ASAP1 inh | ASAP1-stimulated Arf1 GTPase, GDP fluorescence polarization | inhibition, % at 16.5 µM;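 active means mean inhibition over triplicates exceeds the hit threshold derived for the earlier primary screening run, cut at about 25% in these data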
# ARFGAP1 confirm = confirmation of rat ARFGAP1 inhibitors | shares compounds with ARFGAP1 inhibitor | ARFGAP1-stimulated ARF1 GTP hydrolysis, GDP tracer FP | inhibition, % at 16.5 µM | 890 compounds, 30% hits | AID 651608;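 active means average inhibition over triplicates above the hit cutoff set in the earlier primary screen, cut at about 25% in these data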;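 further: 0% = Arfgap1 plus ARF1-GTP with DMSO and 100% = wells lacking Arfgap1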
# * marks the source's active call; other numbers are inactive results; . = not tested or not shown; + = active, no number. Hits are enriched below; roughly 2.8% of the tested compounds scored in any of these assays.
SMILES,pPAFAH inh,ASAP1 inh,ARFGAP1 inhibitor,PAFAH1B3 FP inh,PAFAH1B2 inh,PAFAH2 inh,pPAFAH FP conf,others
Cc1cc(C)c2c(c1)NC(C(=O)O)C1CC=CC21 (centres undefined),68*,38*,30*,10,19,50*,33*,ASAP1 GAP conf=35*
COc1cc(NS(=O)(=O)c2ccc(Nc3nc(-c4cccc([N+](=O)[O-])c4)cs3)cc2)nc(OC)n1,47*,11,11,16,17,43*,69*,PAFAH2 confirm=27
COc1cccc(-n2c(SCc3cc(=O)oc4cc(O)c(O)cc34)nc3ccccc3c2=O)c1,94*,-1,-1,16,2,64*,92*,PAFAH2 confirm=54*
CCCCCCCCN1C(=O)[C@H](CC(=O)NCCCCc2ccccc2)C[C@@]2(C(=O)OC)CCCCC=C12,.,2,4,.,.,.,.,
Oc1c(Cl)cc(Cl)cc1/C=N/NC(=S)NC1CC2C=CC1C2 (centres undefined),36*,1,-11,26*,21,68*,34*,
COc1ccc(C(C)(C)C)cc1NC(=O)CCCN1C(=O)CN(C)C1=O,.,9,9,2,5,0,.,
COc1cccc(OC)c1-c1nn2c(-c3cc(-c4ccccc4)n[nH]3)nnc2s1,37*,129*,130*,-2,0,42*,46*,ASAP1 GAP conf=167*;ARFGAP1 confirm=182*
C=CCN(C(=O)CCC(=O)Nc1cc(C)on1)C(C(=O)NC1CCCC1)c1ccc(Cl)cc1 (centres undefined),5,-4,7,1,0,-2,.,
CCC(=O)NCc1csc(-c2cccs2)n1,-5,0,3,5,1,-4,.,
CC(C)=NNc1nc(-c2ccccc2)cs1,7,13,-3,5,6,-3,.,
O=C(O)c1cccc(N/N=C/c2cc(Br)cc(Br)c2O)c1,45*,13,-3,13,19,37*,44*,
C[C@H]1CN([C@@H](C)CO)C(=O)CCCn2cc(nn2)CO[C@@H]1CN(C)C(=O)Nc1ccc(F)cc1,.,-1,1,.,.,.,.,
NC(=O)COC(=O)c1ccccc1SCC(=O)NC1CCCCCC1,4,-2,-7,1,-2,61*,.,PAFAH2 confirm=49*
CCCCCCCCN1C(=O)[C@H](CC(=O)NCc2cccc(C(F)(F)F)c2)C[C@@]2(C(=O)OCC)CCC=C12,.,6,6,.,.,.,.,
O=C(Nc1cccc(Oc2ccccc2)c1)c1ccc(-n2cncn2)c2ccoc12,.,4,16,.,.,.,.,
O=C(COC(=O)CCSc1ccccc1)Nc1ccccc1Br,14,-7,-11,6,11,9,.,
O=C(c1cc(-c2ccccc2Cl)on1)N1CCN(C(=O)c2ccco2)CC1,9,6,-4,2,5,43*,.,PAFAH2 confirm=35*
Oc1ccc(/C=N/Nc2ccnc3cc(Cl)ccc23)c(O)c1O,44*,0,-1,48*,37*,35*,57*,
O=C(NC(=S)NNC(=O)c1ccccc1O)c1cccs1,13,9,-6,15,4,45*,.,PAFAH2 confirm=36*
O=C(CCCSc1ccc(Cl)cc1)Nc1cc(S(=O)(=O)N2CCOCC2)ccc1O,91*,-10,2,2,63*,79*,89*,
COc1ccc(-c2csc(NC(=O)c3ccccc3NS(=O)(=O)c3ccc(F)c(F)c3)n2)cc1,50*,29*,10,13,12,20,39*,ASAP1 GAP conf=24
CSc1ncnc2c1ncn2CCCNCc1cccc2ccccc12,.,-15,18,.,.,.,.,
Cc1cc(OC(C)C(=O)NNC(=O)Nc2ccc(F)cc2F)cc(C)c1Cl (centres undefined),9,-4,6,1,4,4,.,
Cc1cc(C)cc(NC(=O)COC(=O)CC2CCCC2)c1,24,13,-2,4,4,80*,.,PAFAH2 confirm=66*
Cc1noc(C)c1COc1ccc(C(=O)OCC(=O)NCc2ccccc2Cl)cc1,12,28*,8,2,4,76*,.,PAFAH2 confirm=74*;ASAP1 GAP conf=2
SMILES,pPAFAH inh,ASAP1 inh,ARFGAP1 inhibitor,PAFAH1B3 FP inh,PAFAH1B2 inh,PAFAH2 inh,pPAFAH FP conf,others
Cc1c(O)ccc(/C=N/Nc2nc(-c3cccnc3)nc3ccccc23)c1O,42*,27*,8,30*,11,-16,46*,ASAP1 GAP conf=22
COc1ccc(C(=O)c2sc(NC(C)C)nc2N)cc1OC,1,2,-1,8,3,4,.,
O=C(COC(=O)c1cc[n+]([O-])cc1)Nc1cc([N+](=O)[O-])ccc1Cl,-5,3,-7,7,5,3,.,
Cc1c(C)c2c(OCC(=O)Nc3cccnc3)cc3c(c2oc1=O)CCC(C)(C)O3,20,-1,6,10,4,33*,.,PAFAH2 confirm=11
O=c1c(-c2c(O)cc(O)c3c(=O)cc(-c4ccc(O)cc4)oc23)c(-c2ccc(O)cc2)oc2cc(O)cc(O)c12,66*,25*,20,44*,17,21,68*,ASAP1 GAP conf=27*
Cc1cccc(NC(=O)CNC(=O)Cn2cc(C(F)(F)F)cc(Cl)c2=O)c1C,.,-6,-7,8,2,-1,.,
COC(=O)[C@]12C[C@H](CC(=O)NCc3cccc4ccccc34)C(=O)N(Cc3ccccc3)C1=C[C@H](C1CCCC1)O[C@@H]2C,.,6,5,.,.,.,.,
O=C(Cc1ccccc1F)Nc1ccc(SC(F)F)cc1,8,3,-2,-3,5,1,.,
COc1cccc(/C=C2/Sc3ccc(C(=O)NCCN4CCCCCC4)cc3NC2=O)c1,37*,31*,29*,-2,4,-5,44*,ASAP1 GAP conf=36*;ARFGAP1 confirm=37*
CCc1nc2ccc(C(=O)NCCc3c[nH]c4ccccc34)cn2c1N(C)Cc1nccn1C,.,-3,-1,.,.,.,.,
Nc1ccc2nc(-c3cccc(-c4nc5ccc(N)cc5[nH]4)n3)[nH]c2c1,35*,+,+,30*,32*,13,54*,ASAP1 GAP conf=+;ARFGAP1 confirm=+
O=C(NNC(=S)Nc1ccc(Cl)c(Cl)c1)c1ccccn1,37*,-5,26*,15,20,9,51*,ARFGAP1 confirm=-1
Cc1[nH]nc2c1C(c1ccc(F)cc1)C(C#N)=C(N)O2 (centres undefined),5,1,1,-6,8,-1,.,

# Assay outcomes from PubChem.
